Laboratory results from ChEMBL document CHEMBL1152649, “Synthesis, cytotoxicity and human telomerase inhibition activities of a series of 1,2-heteroannelated anthraquinones and anthra[1,2-d]imidazole-6,11-dione homologues” (2009).
The source made the active and inactive calls. The rule behind the calls is not given here.

Key:
[1] = tested on: SK-MEL-2; experiment: Antiproliferative activity against human SK-MEL-2 cells assessed as cell growth at 10 uM; type: functional; settings: read-out: Activity
How it was run: (§1)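 NCI 60 cell line panel, single-dose screen (10^-5 M) run by the developmental therapeutics program protocol. Results are given as growth percent of treated cells relative to untreated control cells for each line.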

[2] = tested on: DU-145; experiment: Antiproliferative activity against human DU145 cells assessed as cell growth at 10 uM; type: functional; settings: read-out: Activity; how it was run: as §1
[3] = tested on: UACC-257; experiment: Antiproliferative activity against human UACC257 cells assessed as cell growth at 10 uM; type: functional; settings: read-out: Activity
How it was run: (§2)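 NCI 60 cell line panel, single dose (10^-5 M), run per the Developmental Therapeutics Program protocol (one dose mean graph). Each result is the growth percentage of treated cells relative to untreated control cells.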

[4] = tested on: A549; experiment: Antiproliferative activity against human A549 cells assessed as cell growth at 10 uM; type: functional; settings: read-out: Activity; how it was run: as §1
[5] = tested on: CCRF-CEM; experiment: Antiproliferative activity against human CCRF-CEM cells assessed as cell growth at 10 uM; type: functional; settings: read-out: Activity; how it was run: as §1
[6] = tested on: NCI-H226; experiment: Antiproliferative activity against human NCI-H226 cells assessed as cell growth at 10 uM; type: functional; settings: read-out: Activity; how it was run: as §1
[7] = tested on: MCF7; experiment: Antiproliferative activity against human MCF7 cells assessed as cell growth at 10 uM; type: functional; settings: read-out: Activity; how it was run: as §1
[8] = tested on: TK-10; experiment: Antiproliferative activity against human TK10 cells assessed as cell growth at 10 uM; type: functional; settings: read-out: Activity; how it was run: as §2
[9] = tested on: SK-OV-3; experiment: Antiproliferative activity against human SKOV3 cells assessed as cell growth at 10 uM; type: functional; settings: read-out: Activity; how it was run: as §1
[10] = Cytotoxicity against human H1299 cells at 10 uM after 48 hrs by MTT assay; type: functional; settings: NCI-H1299, 48 h
How it was run: (§3)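 H1299 non-small cell lung cancer cells were grown in RPMI 1640 with 10% FBS, penicillin and streptomycin at 37 °C under 5% CO2. About 2 × 10³ cells per well were seeded and left 24 h. Compounds were dissolved fresh in DMSO, diluted into complete medium and applied for 48 h. MTT was then added for 4 h at 37 °C, followed by lysis buffer (20% SDS, 50% DMF) for 16 h, and absorbance was read at 550 nm.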

[11] = tested on: HT-29; experiment: Antiproliferative activity against human HT-29 cells assessed as cell growth at 10 uM; type: functional; settings: read-out: Activity; how it was run: as §1
[12] = tested on: HOP-62; experiment: Antiproliferative activity against human HOP62 cells assessed as cell growth at 10 uM; type: functional; settings: read-out: Activity; how it was run: as §1
[13] = tested on: HL-60(TB); experiment: Antiproliferative activity against human HL-60(TB) cells assessed as cell growth at 10 uM; type: functional; settings: read-out: Activity
How it was run: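 NCI Developmental Therapeutics Program 60-cell-line one-dose screen at 10^-5 M. Readout is growth percentage of treated cells relative to untreated control cells.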

[14] = tested on: PC-3; experiment: Antiproliferative activity against human PC3 cells assessed as cell growth at 10 uM; type: functional; settings: read-out: Activity; how it was run: as §1
[15] = tested on: A498; experiment: Antiproliferative activity against human A498 cells assessed as cell growth at 10 uM; type: functional; settings: read-out: Activity; how it was run: as §1
[16] = Antiproliferative activity against human Hs 578T cells assessed as cell growth at 10 uM; type: functional; settings: read-out: Activity; how it was run: as §1
[17] = Antiproliferative activity against human RPMI8266 cells assessed as cell growth at 10 uM; type: functional; settings: read-out: Activity; how it was run: as §1
[18] = tested on: U-251; experiment: Antiproliferative activity against human U251 cells assessed as cell growth at 10 uM; type: functional; settings: read-out: Activity; how it was run: as §2
[19] = tested on: OVCAR-3; experiment: Antiproliferative activity against human OVCAR-3 cells assessed as cell growth at 10 uM; type: functional; settings: read-out: Activity; how it was run: as §1
[20] = tested on: SK-MEL-5; experiment: Antiproliferative activity against human SK-MEL-5 cells assessed as cell growth at 10 uM; type: functional; settings: read-out: Activity; how it was run: as §1
[21] = molecular target: Telomerase reverse transcriptase (Homo sapiens) (UniProt O14746); experiment: Inhibition of telomerase in human H1299 cells up to 100 uM by TRAP assay; type: cell-based
Telomerase reverse transcriptase (Homo sapiens), sequence (O14746 whole entry): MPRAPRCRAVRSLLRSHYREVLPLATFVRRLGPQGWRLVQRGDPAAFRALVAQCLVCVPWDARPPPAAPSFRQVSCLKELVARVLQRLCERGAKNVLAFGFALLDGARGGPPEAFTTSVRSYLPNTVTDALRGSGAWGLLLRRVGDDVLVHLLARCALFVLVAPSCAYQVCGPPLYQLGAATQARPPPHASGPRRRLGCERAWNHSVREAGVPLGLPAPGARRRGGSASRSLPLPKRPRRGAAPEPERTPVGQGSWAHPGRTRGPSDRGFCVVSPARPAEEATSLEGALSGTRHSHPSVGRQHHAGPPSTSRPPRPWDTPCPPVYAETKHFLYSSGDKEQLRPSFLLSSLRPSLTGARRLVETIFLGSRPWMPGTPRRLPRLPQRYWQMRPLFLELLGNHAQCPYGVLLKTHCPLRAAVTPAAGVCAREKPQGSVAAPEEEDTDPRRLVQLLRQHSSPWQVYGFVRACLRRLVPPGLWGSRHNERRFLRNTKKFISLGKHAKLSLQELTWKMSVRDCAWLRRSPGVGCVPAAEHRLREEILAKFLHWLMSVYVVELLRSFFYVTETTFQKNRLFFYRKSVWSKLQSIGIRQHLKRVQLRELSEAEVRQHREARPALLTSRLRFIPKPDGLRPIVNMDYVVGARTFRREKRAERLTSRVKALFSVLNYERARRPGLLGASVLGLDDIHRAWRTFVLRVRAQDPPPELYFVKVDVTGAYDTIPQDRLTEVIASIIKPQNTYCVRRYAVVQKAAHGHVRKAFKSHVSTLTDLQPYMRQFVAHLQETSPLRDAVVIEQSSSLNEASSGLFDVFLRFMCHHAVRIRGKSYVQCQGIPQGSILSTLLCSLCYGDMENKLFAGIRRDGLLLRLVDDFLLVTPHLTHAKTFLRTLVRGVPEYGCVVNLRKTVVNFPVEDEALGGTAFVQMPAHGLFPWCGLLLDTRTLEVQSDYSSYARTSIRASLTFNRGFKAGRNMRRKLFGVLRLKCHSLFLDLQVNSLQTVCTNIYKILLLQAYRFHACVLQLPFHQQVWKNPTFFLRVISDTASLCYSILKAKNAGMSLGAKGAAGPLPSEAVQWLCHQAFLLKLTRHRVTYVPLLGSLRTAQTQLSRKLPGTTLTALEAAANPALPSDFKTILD
How it was run: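 PCR-based telomeric repeat amplification protocol (TRAP). The telomerase source was total lysate of H1299 lung cancer cells, with protein measured against BSA standards. Controls were extract without inhibitor and RNase A-treated extract.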

[22] = tested on: NCI-H23; experiment: Antiproliferative activity against human NCI-H23 cells assessed as cell growth at 10 uM; type: functional; settings: read-out: Activity; how it was run: as §1
[23] = tested on: HCC 2998; experiment: Antiproliferative activity against human HCC2998 cells assessed as cell growth at 10 uM; type: functional; settings: read-out: Activity; how it was run: as §1
[24] = tested on: COLO 205; experiment: Antiproliferative activity against human COLO205 cells assessed as cell growth at 10 uM; type: functional; settings: read-out: Activity; how it was run: as §1
[25] = molecular target: Telomerase reverse transcriptase (Homo sapiens) (UniProt O14746); experiment: Inhibition of TERT in human H1299 cells assessed as residual transcriptional activity at 100 uM after 24 hrs by SEAP reporter gene assay; values are per cent of control
[26] = Cytotoxicity against human H1299 cells at 100 uM after 48 hrs by MTT assay; type: functional; settings: NCI-H1299, 48 h; how it was run: as §3
[27] = tested on: NCI-H460; experiment: Antiproliferative activity against human NCI-H460 cells assessed as cell growth at 10 uM; type: functional; settings: read-out: Activity; how it was run: as §1
[28] = Cytotoxicity against human H1299 cells at 1 uM after 48 hrs by MTT assay; type: functional; settings: NCI-H1299, 48 h; how it was run: as §3
[29] = tested on: SK-MEL-28; experiment: Antiproliferative activity against human SK-MEL-28 cells assessed as cell growth at 10 uM; type: functional; settings: read-out: Activity; how it was run: as §1
[30] = tested on: OVCAR-5; experiment: Antiproliferative activity against human OVCAR5 cells assessed as cell growth at 10 uM; type: functional; settings: read-out: Activity; how it was run: as §1
[31] = tested on: SR; experiment: Antiproliferative activity against human SR cells assessed as cell growth at 10 uM; type: functional; settings: read-out: Activity; how it was run: as §2
[32] = tested on: Malme-3M; experiment: Antiproliferative activity against human MALME-3M cells assessed as cell growth at 10 uM; type: functional; settings: read-out: Activity; how it was run: as §1
[33] = tested on: NCI/ADR-RES; experiment: Antiproliferative activity against human NCI/ADR-RES cells assessed as cell growth at 10 uM; type: functional; settings: read-out: Activity; how it was run: as §1
[34] = tested on: 786-0; experiment: Antiproliferative activity against human 786-0 cells assessed as cell growth at 10 uM; type: functional; settings: read-out: Activity; how it was run: as §1
[35] = tested on: T47D; experiment: Antiproliferative activity against human T47D cells assessed as cell growth at 10 uM; type: functional; settings: read-out: Activity; how it was run: as §2
[36] = molecular target: Telomerase reverse transcriptase (Homo sapiens) (UniProt O14746); experiment: Inhibition of TERT in human H1299 cells assessed as residual transcriptional activity at 1 uM after 24 hrs by SEAP reporter gene assay; values are per cent of control
[37] = tested on: SF-295; experiment: Antiproliferative activity against human SF295 cells assessed as cell growth at 10 uM; type: functional; settings: read-out: Activity; how it was run: as §1
[38] = tested on: M14; experiment: Antiproliferative activity against human M14 cells assessed as cell growth at 10 uM; type: functional; settings: read-out: Activity; how it was run: as §1
[39] = tested on: SNB-19; experiment: Antiproliferative activity against human SNB19 cells assessed as cell growth at 10 uM; type: functional; settings: read-out: Activity; how it was run: as §1
[40] = tested on: K562; experiment: Antiproliferative activity against human K562 cells assessed as cell growth at 10 uM; type: functional; settings: read-out: Activity; how it was run: as §1
[41] = tested on: OVCAR-8; experiment: Antiproliferative activity against human OVCAR8 cells assessed as cell growth at 10 uM; type: functional; settings: read-out: Activity; how it was run: as §1
[42] = tested on: NCI-H322M; experiment: Antiproliferative activity against human NCI-H322M cells assessed as cell growth at 10 uM; type: functional; settings: read-out: Activity; how it was run: as §1
[43] = tested on: SN12C; experiment: Antiproliferative activity against human SN12C cells assessed as cell growth at 10 uM; type: functional; settings: read-out: Activity; how it was run: as §1
[44] = tested on: HOP-92; experiment: Antiproliferative activity against human HOP92 cells assessed as cell growth at 10 uM; type: functional; settings: read-out: Activity; how it was run: as §1
[45] = tested on: EKVX; experiment: Antiproliferative activity against human EKVX cells assessed as cell growth at 10 uM; type: functional; settings: read-out: Activity; how it was run: as §1

CCc1nc2ccc3c(c2[nH]1)C(=O)c1ccccc1C3=O
growth at 10 µM [1]: 40.1%
growth at 10 µM [2]: 61.6%
growth at 10 µM [3]: 39.7%
growth at 10 µM [4]: 68.2%
growth at 10 µM [5]: 45.4%
growth at 10 µM [6]: 75.9%
growth at 10 µM [7]: 69.8%
growth at 10 µM [8]: 33.8%
growth at 10 µM [9]: 25.8%
viability at 10 µM [10]: 82%
growth at 10 µM [11]: 64.5%
growth at 10 µM [12]: 97.7%
growth at 10 µM [13]: 41.8%
growth at 10 µM [14]: 48.5%
growth at 10 µM [15]: 28.9%
growth at 10 µM [16]: -18.6%
growth at 10 µM [17]: 56.2%
growth at 10 µM [18]: 60.1%
growth at 10 µM [19]: 78.2%
growth at 10 µM [20]: 60.8%
inhibition [21]: inactive
growth at 10 µM [22]: 71.4%
growth at 10 µM [23]: 67.7%
growth at 10 µM [24]: 69.7%
residual activity [25]: 25%
viability at 100 µM [26]: 37%
growth at 10 µM [27]: 59.8%
viability at 1 µM [28]: 88%
growth at 10 µM [29]: 86.8%
growth at 10 µM [30]: 102%
growth at 10 µM [31]: 52.5%
growth at 10 µM [32]: 56.9%
growth at 10 µM [33]: 74.4%
growth at 10 µM [34]: 76.6%
growth at 10 µM [35]: 63%
residual activity [36]: 70%
growth at 10 µM [37]: 75.8%
growth at 10 µM [38]: 60.1%
growth at 10 µM [39]: 74.9%
growth at 10 µM [40]: 64.4%
growth at 10 µM [41]: 72.9%
growth at 10 µM [42]: 31.4%
growth at 10 µM [43]: 68.5%
growth at 10 µM [44]: 41.4%
growth at 10 µM [45]: 52.3%

CN(C)c1ccc(-c2nc3ccc4c(c3[nH]2)C(=O)c2ccccc2C4=O)cc1
growth at 10 µM [1]: 73.2%
growth at 10 µM [2]: 99.9%
growth at 10 µM [3]: 103%
growth at 10 µM [4]: 113%
growth at 10 µM [5]: 63.9%
growth at 10 µM [6]: 89.3%
growth at 10 µM [7]: 67.4%
growth at 10 µM [8]: 116%
growth at 10 µM [9]: 202%
viability at 10 µM [10]: 62%
growth at 10 µM [11]: 105%
growth at 10 µM [12]: 102%
growth at 10 µM [13]: 89.7%
growth at 10 µM [14]: 82.4%
growth at 10 µM [15]: 86.1%
growth at 10 µM [16]: 109%
growth at 10 µM [17]: 78.4%
growth at 10 µM [18]: 102%
growth at 10 µM [19]: 111%
growth at 10 µM [20]: 93.8%
inhibition [21]: inactive
growth at 10 µM [22]: 93.8%
growth at 10 µM [23]: 109%
growth at 10 µM [24]: 208%
residual activity [25]: 21%
viability at 100 µM [26]: 22%
growth at 10 µM [27]: 101%
viability at 1 µM [28]: 88%
growth at 10 µM [29]: 96.8%
growth at 10 µM [30]: 117%
growth at 10 µM [31]: 118%
growth at 10 µM [32]: 110%
growth at 10 µM [33]: 108%
growth at 10 µM [34]: 109%
growth at 10 µM [35]: 119%
residual activity [36]: 92%
growth at 10 µM [37]: 159%
growth at 10 µM [38]: 113%
growth at 10 µM [39]: 127%
growth at 10 µM [40]: 96.1%
growth at 10 µM [41]: 111%
growth at 10 µM [42]: 94.8%
growth at 10 µM [43]: 94.5%
growth at 10 µM [44]: 89.9%
growth at 10 µM [45]: 91.9%
